Rows were chosen to be rich in hits. Some 1.6% of all compounds tested hit in one or more screens of this group.
Beta2AR agonist: activates human beta-2 adrenergic receptor causing internalization. response, % (no concentration beside the values). Am2.2-beta2AR cells, FAP receptor internalization, flow cytometry. P07550. 340,000 compounds, 0.43% hits;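 active = response above a set limit, near 3 SD of response in nonfluorescent compounds, cut at about 42% in these data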
Dynein cargo inh: blocks dynein driven cargo transport along microtubules; 3617.4 mouse cells, GR-EGFP nuclear translocation imaging; test concentration mostly 20 µM; stimulated with dexamethasone, 1 µM; stronger effect = lower value; z-score, hits read low; 220,000 compounds, 0.47% hits;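 active = plate z-score of nuclear minus cytoplasmic receptor signal below a set negative limit, without overly bright fluorescence or cell loss, cut at about -3.5 in these data, passing the limit was not always enough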;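 also: z-score of nuclear minus cytoplasmic ring GR-EGFP intensity difference per well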
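Buffer or medium: tet-free medium with charcoal-stripped serum / Also added: dexamethasone agonist, 1.0 µM final, for 30 min / Timing: induction 48 h, compound 1 h, agonist 30 min / Measured by: high-content fluorescence imaging after fixation / Read-out: nuclear-to-cytoplasmic GR-EGFP distribution per well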
NOD2-RIPK2 inh: inhibitors of human NOD2-RIPK2 interaction; O43353; CHO BLA complementation NOD2-RIPK2, CCF4 ratio; inhibition, % at 4.98 µM; 360,000 compounds, 0.38% hits; AID 624267; in the data active = inhibition above about 21%
ABHD5 PLIN5 PPI: inhibitors of human ABHD5-perilipin-5 interaction; Split G. princeps luciferase complementation, luminescence, 4 h; inhibition, % at 4 µM; 360,000 compounds, 0.78% hits;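 active = inhibition above the mean inhibition across every tested compound plus 3 SD, cut at about 22% in these data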
TLR9-MyD88 block: blocks human TLR9 binding to MyD88; Q9NR96+Q99836; CHO BLA complementation TLR9-MyD88, CCF4 FRET ratio; inhibition, % at 4.98 µM; 340,000 compounds, 0.21% hits;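 active = inhibition above the mean over all tested compounds plus 3 SD, cut at about 21% in these data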
Target sequence (Q99836 whole entry, looked up): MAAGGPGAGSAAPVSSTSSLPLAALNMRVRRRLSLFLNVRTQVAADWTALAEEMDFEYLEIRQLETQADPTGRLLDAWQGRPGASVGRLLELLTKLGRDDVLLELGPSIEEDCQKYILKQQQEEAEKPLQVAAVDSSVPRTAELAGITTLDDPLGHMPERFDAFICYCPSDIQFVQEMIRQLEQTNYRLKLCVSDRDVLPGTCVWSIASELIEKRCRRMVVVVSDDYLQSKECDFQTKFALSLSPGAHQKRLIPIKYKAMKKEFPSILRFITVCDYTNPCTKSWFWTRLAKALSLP
Target sequence (Q9NR96 whole entry, looked up): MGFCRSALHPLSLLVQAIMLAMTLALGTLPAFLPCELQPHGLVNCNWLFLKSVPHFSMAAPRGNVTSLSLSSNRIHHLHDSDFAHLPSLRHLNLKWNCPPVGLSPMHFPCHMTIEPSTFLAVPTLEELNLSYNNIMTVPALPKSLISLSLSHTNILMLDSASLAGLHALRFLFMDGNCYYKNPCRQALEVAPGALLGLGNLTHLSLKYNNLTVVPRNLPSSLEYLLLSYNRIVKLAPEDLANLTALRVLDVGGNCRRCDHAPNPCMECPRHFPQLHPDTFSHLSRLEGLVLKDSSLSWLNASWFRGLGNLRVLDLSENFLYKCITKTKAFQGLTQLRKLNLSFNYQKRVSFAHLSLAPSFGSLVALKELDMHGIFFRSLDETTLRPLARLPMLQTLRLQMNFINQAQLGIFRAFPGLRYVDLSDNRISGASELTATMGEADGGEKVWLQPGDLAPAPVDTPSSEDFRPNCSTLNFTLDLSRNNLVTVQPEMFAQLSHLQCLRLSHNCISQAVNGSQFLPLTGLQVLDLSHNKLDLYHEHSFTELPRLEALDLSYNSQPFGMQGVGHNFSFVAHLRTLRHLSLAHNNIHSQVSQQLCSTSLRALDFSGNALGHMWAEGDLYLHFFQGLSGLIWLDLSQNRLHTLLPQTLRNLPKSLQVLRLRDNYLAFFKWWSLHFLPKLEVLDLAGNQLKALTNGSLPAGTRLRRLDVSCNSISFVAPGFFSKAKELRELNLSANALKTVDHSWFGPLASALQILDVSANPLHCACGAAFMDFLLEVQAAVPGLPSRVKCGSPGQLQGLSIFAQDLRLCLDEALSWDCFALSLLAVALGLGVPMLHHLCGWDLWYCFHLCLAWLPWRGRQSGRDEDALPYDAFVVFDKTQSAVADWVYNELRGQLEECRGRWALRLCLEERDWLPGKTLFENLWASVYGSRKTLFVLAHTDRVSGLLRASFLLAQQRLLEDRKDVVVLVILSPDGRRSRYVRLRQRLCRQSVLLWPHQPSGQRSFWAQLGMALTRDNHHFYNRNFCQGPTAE
TLR4 MyD88 comp: blocks binding of human TLR4 to MyD88 | inhibition, % at 8.4 µM | O00206+Q99836 | 200,000 compounds, 0.18% hits | HeLa CL3-4 TLR4/MyD88 BLA complementation, FRET ratio | AID 861; in the data active = inhibition above about 25%
Large screens that a line does not name were inactive.

O=C(O)c1ccc(/C=C(\c2nc3ccccc3[nH]2)c2nc3ccccc3s2)cc1	none (no result: TLR4 MyD88 comp)
CN(C)CCCN(C(=O)c1ccc(Br)s1)c1nc2cc3c(cc2s1)OCCO3	none (no result: Dynein cargo inh, TLR4 MyD88 comp)
c1ccc2c(-c3cc(NCc4ccncc4)n4nccc4n3)cccc2c1	none (no result: Beta2AR agonist, Dynein cargo inh, TLR9-MyD88 block, TLR4 MyD88 comp)
COc1ccc(S(=O)(=O)NCc2ccco2)c2ccccc12	ABHD5 PLIN5 PPI 23
Cc1cc(C)c(S(=O)(=O)NCCc2cc3ccc(C)c(C)c3[nH]c2=O)c(C)c1	none (no result: Dynein cargo inh, TLR4 MyD88 comp)
Cc1ccc(S(=O)(=O)/N=C2\C=C(NS(=O)(=O)c3ccccc3)C(=O)c3ccccc32)c(C)c1	none (no result: Dynein cargo inh, TLR4 MyD88 comp)
CCN(CC)c1ccc(/C=N/NC(=O)c2cccc(S(=O)(=O)Nc3ccccc3OC)c2)c(O)c1	NOD2-RIPK2 inh 21, TLR9-MyD88 block 21
COc1ccccc1CNC(=O)c1cc(-c2cc(F)ccc2OC(C)C)n[nH]1	none (no result: Beta2AR agonist, Dynein cargo inh, TLR9-MyD88 block, TLR4 MyD88 comp)
CC(C)c1ccc(S(=O)(=O)/N=C2/C=C(Sc3ncn[nH]3)C(=O)c3ccccc32)cc1	Dynein cargo inh -5.3
CN=c1scc(-c2ccccc2F)n1/N=C/c1ccc(O)c(O)c1O	Beta2AR agonist 101
Cc1ccc(CNC(=O)Cn2cnc(S(=O)(=O)N3CCC(C)CC3)c2)o1	ABHD5 PLIN5 PPI 22 (no result: Dynein cargo inh, TLR4 MyD88 comp)
CC(C)(C)c1ccc(/C=C(\c2nc3ccccc3[nH]2)S(=O)(=O)c2ccccc2)cc1	ABHD5 PLIN5 PPI 43 (no result: Dynein cargo inh, TLR4 MyD88 comp)
O=C(O)c1ccc(-c2ccc(/C=N/Nc3ccc([N+](=O)[O-])cc3)o2)cc1	none (no result: TLR4 MyD88 comp)
COc1cc(NC(=O)CN2C(=O)CN(C)C2=O)c(C)cc1[N+](=O)[O-]	none
CCc1nc2ccc(C(=O)Nc3cccc(OCC(=O)N(C)C)c3)cn2c1N(C)Cc1ccc(OC)cc1	none (no result: Beta2AR agonist, Dynein cargo inh, TLR9-MyD88 block, TLR4 MyD88 comp)
COc1ccc(/C=C/C(=O)c2ccc([N+](=O)[O-])o2)cc1	Beta2AR agonist 59 (no result: Dynein cargo inh, TLR4 MyD88 comp)
Cc1ccc(S(=O)(=O)/N=C2/C=C(Sc3ncn[nH]3)C(=O)c3ccccc32)cc1	Beta2AR agonist 85, Dynein cargo inh -3.7, ABHD5 PLIN5 PPI 40
Cc1cc(O)ccc1-c1cc(C(=O)NCc2ccc(F)cc2)[nH]n1	none (no result: Beta2AR agonist, Dynein cargo inh, TLR9-MyD88 block, TLR4 MyD88 comp)
COc1ccc(CN2C(=O)C(CC(=O)NCCCCc3ccccc3)CC(C(=O)N3CCCCCC3)=C2C)cc1 (configuration not stated)	none (no result: Beta2AR agonist, Dynein cargo inh, TLR9-MyD88 block, TLR4 MyD88 comp)
C=CCn1c(CNC(=O)c2cccs2)nnc1SCC(=O)c1ccc(Br)cc1	none
Cc1ccc(S(=O)(=O)/N=C2/C=C(Sc3ncn[nH]3)C(=O)c3ccccc32)c(C)c1	Dynein cargo inh -3.6 (no result: Beta2AR agonist, NOD2-RIPK2 inh, ABHD5 PLIN5 PPI, TLR9-MyD88 block)
O=C/C=C/c1c(-c2ccccc2)cc2oc3ccccc3cc1-2	Beta2AR agonist 64 (no result: Dynein cargo inh, TLR4 MyD88 comp)
CC(C)(C)C(=O)/C(=C\c1ccc([N+](=O)[O-])cc1)n1cncn1	Dynein cargo inh -5.1 (no result: Beta2AR agonist, NOD2-RIPK2 inh, ABHD5 PLIN5 PPI, TLR9-MyD88 block)
O=C(N=Nc1c(O)[nH]c2ccc(Cl)cc12)c1cc(-c2cccs2)nc2ccccc12	Beta2AR agonist 47
O=C(Cc1cccs1)N[C@@H]1c2ccccc2CC[C@@H]1OCc1ccccc1	none (no result: Dynein cargo inh, TLR4 MyD88 comp)
Nc1c(N2CCCC2)cc(Cl)c2nonc12	none
O=C(NC1CCC(O)CC1)c1cccnc1Sc1ccccc1Cl (configuration not stated)	none (no result: Dynein cargo inh, TLR4 MyD88 comp)
CCOC(=O)Cc1c(C)c2ccc(N(CC)CC)cc2oc1=O	none
CC(=O)N/C(=C\c1ccccc1)C(=O)OCC(=O)NC1CCCC1	none
CCn1c(CCNC(=O)c2cccs2)nnc1SCC(=O)Nc1ccc(Cl)cc1	none
CN(CC(=O)Nc1ccc(Cl)c(C(F)(F)F)c1)C(=O)CCCNC(=O)c1ccc(Cl)cc1	none (no result: Dynein cargo inh, TLR4 MyD88 comp)
CC(=O)c1ccc2noc(-c3cccc(F)c3)c2c1	ABHD5 PLIN5 PPI 22 (no result: Dynein cargo inh, TLR4 MyD88 comp)
CCOc1ccc(C(=O)c2ccncc2)cc1	none
CC(C)c1nc(CNC(=O)C2CCC(=O)N(CCc3cccc(F)c3)C2)cs1 (configuration not stated)	none (no result: Dynein cargo inh, TLR4 MyD88 comp)
Cc1ccc2cc(CCNS(=O)(=O)c3ccc(Br)cc3)c(=O)[nH]c2c1C	Beta2AR agonist 55 (no result: Dynein cargo inh, TLR4 MyD88 comp)
Nc1c(N2CCOCC2)cc(Cl)c2nonc12	Beta2AR agonist 46
CC(C)(C)C(=O)/C(=C/c1ccc(Cl)cc1)n1cncn1	none (no result: Dynein cargo inh, TLR4 MyD88 comp)

Screening results (PubChem BioAssay)
